Most compounds without a hit are left out; they make up all but 3.1% or so of the library.
TAG inh: inhibitors of triacylglycerol accumulation, primary screen, cell-based, uHTS, fluorescence, H9c2; H9c2 cells, Nile Red lipid (TAG) fluorescence; cells loaded with 200 µM oleic acid; inhibition, % at 12.5 µM; actives 0.66% (n = 230,000); AID 651582, 2012;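 active = pattern-corrected inhibition of lipid staining of at least 50% with the nuclear-stain viability signal not falling by more than 50%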
T cruzi inh: inhibitors of intracellular T. cruzi growth, primary screen, luminescence, NIH3T3 host cells; T. cruzi beta-gal in NIH3T3, 90 h; inhibition, % (no concentration beside the values); actives 1.4% (n = 300,000);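 active = mean inhibition across valid replicates above about 55%, limit read from the data; inconclusive = mean below that limit but half or more replicates reach it; inactive = mean below it, under half of replicates reach it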;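 note: signal also drops with host cell toxicity which is not excluded here; higher percent means less beta-gal luminescence so fewer parasites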
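compound dosing = single 50 nL compound addition per well in DMSO | material = NIH/3T3 host cells with β-galactosidase reporter T. cruzi | input = 5,000 host fibroblasts per well | timing = ≥90 h infection period, 3 h prior cell attachment | read-out basis = percent inhibition of parasite-derived β-gal signal | detection = GalScreen β-gal luminescence, detergent lysis, 60 min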
A1 inh: caspase 3/7 activation in MEF A1-2A-BIM cells, primary screen, A1 inhibitor project, cell-based, luminescence, HTS. actives 0.066% (n = 330,000). caspase activation, % (no concentration beside the values). Caspase-Glo 3/7 luminescence, 3 h; percent of clofoctol response, vehicle zero. AID 2462, 2010;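 active = over half of replicate activation scores above 10%, or exactly half above 10 with the replicate mean above 10; inconclusive = replicate mean below 10 yet half the replicates above 10; inactive = over half of replicates below 10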
Beta cell apopt: inhibitors of cytokine-induced beta cell apoptosis, primary screen, luminescence | INS-1E cytokine-induced death, ATP luminescence, 48 h; percent of positive-control rescue, neutral wells zero | protection from apoptosis, % (concentration not given with the values) | actives 0.8% (n = 300,000);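 active = Every replicate reaches about 75%, or at least half do and their mean reaches it too, limit read from the data; inconclusive = At least half of replicates reach the limit but their mean does not; inactive = Under half of replicates reach the limit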;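 note: higher means more ATP so stronger rescue from cytokine killing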
CSC inhib: cancer stem cell viability inhibitors, primary screen, luminescence | cancer stem cell-like cells viability | inhibition, % at 7.5 µM | actives 1.1% (n = 300,000) | AID 2717, 2010; in the data active = inhibition above about 75%; inconclusive = no clear call, values can overlap the other calls; tested in HMLE shEcad cells
Calb FLC: C. albicans growth inhibition with fluconazole, primary screen, CaCi-2 strain, Alamar Blue fluorescence; C. albicans CaCi-2 + fluconazole, 48 h; AID 1979, 2009; actives 0.57% (n = 300,000); growth inhibition, % (concentration not given with the values);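 active = growth inhibition above about 58% in most replicates, limit read from the data, passing the limit was not always enough; inconclusive = exactly half the replicates above a set limit; inactive = most replicates below a set limit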;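 note: all wells also contain fluconazole at 8 µg/ml as a sub-toxic cotreatment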
Large screens that a line does not name were inactive.

Cc1nn(-c2ccccc2)c(C)c1/C=N/NC(=O)c1ccccc1O	none (no result: TAG inh)
CCc1nc2ccccc2c(C(=O)OCC(=O)N2CC(C)OC(C)C2)c1C (stereo unspecified)	none
COC(=O)c1c(C)oc2ccc(N(C(=O)c3ccncc3)S(=O)(=O)c3ccc4ccccc4c3)cc12	Beta cell apopt 105.5 (no result: TAG inh)
COc1ccc(NS(=O)(=O)c2cc(NC(=O)CCc3ccc(OC)c(OC)c3)ccc2N2CCOCC2)cc1	none (no result: T cruzi inh, A1 inh, Beta cell apopt, CSC inhib, Calb FLC)
COc1cc(CNc2ccc(O)cc2)cc(Br)c1OCc1ccccc1	none
O=C(c1cc(C2CC2)nn1-c1ccccc1)N1CCN(S(=O)(=O)c2cccc(F)c2)CC1	none (no result: T cruzi inh, Calb FLC)
NS(=O)(=O)c1ccc(NC(=O)COc2ccc(Cl)cc2)cc1	none (no result: TAG inh)
O=C(COc1ccccc1-c1ccccc1)N/N=C/c1ccc2ccccc2c1	Beta cell apopt 97, CSC inhib 100 (no result: TAG inh)
COc1cc(NC(=O)c2ccccn2)cc(OC)c1OC	none
Cc1[nH]c2ccccc2c1CN1CCC(CO)(Cc2ccccc2)CC1	none (no result: TAG inh)
Cc1cc(O)c(-c2cc(O)c(C)cc2O)cc1O	T cruzi inh 55 (no result: TAG inh, Beta cell apopt)
CC1CCN(C(=O)COC(=O)C2CCN(S(=O)(=O)c3ccc(Cl)c(C(F)(F)F)c3)CC2)CC1	none
Cc1ccccc1-c1cc(C(=O)NCc2cccc(Br)c2)n(CC2CC(c3cccnc3)=NO2)n1 (stereo unspecified)	none (no result: T cruzi inh, CSC inhib, Calb FLC)
COc1ccc(CNc2ccc(Cl)cc2)cc1Cn1ccnc1	T cruzi inh 59 (no result: TAG inh)
N#C/C(=C(/O)COC(=O)c1ccccc1O)c1nc2ccccc2s1	Calb FLC 83.3
CCOC(=O)c1cnc(-n2nc(C)cc2C)nc1NCc1ccccc1	T cruzi inh 62, Beta cell apopt 99 (no result: TAG inh)
CC(=O)c1c(C)[nH]c(C(=O)OCCCCN2C(=O)c3ccccc3C2=O)c1C	Beta cell apopt 104
NC(=O)c1ccc(-n2nnnc2Oc2ccccc2C(=O)N2CCOCC2)cc1	none (no result: Beta cell apopt)
Cc1c(OCC(=O)NCC(O)c2ccccc2)ccc2c(-c3ccccc3)cc(=O)oc12 (stereo unspecified)	Calb FLC 80.5 (no result: TAG inh)
Oc1cccc(/C=N/NC(=S)Nc2cccnc2)c1O	Beta cell apopt 87.3 (no result: TAG inh)
COc1ccc(CN2CCc3ccccc3C2)cc1Br	none (no result: TAG inh)
CCOc1ccccc1NC(=O)C(=O)N/N=C/c1cc(Br)ccc1O	T cruzi inh 62.5, Beta cell apopt 88.4, Calb FLC 108.4
c1ccc(C2(Cn3ccc4ccccc43)OCCO2)cc1	Beta cell apopt 113.6
O=C(Cn1cnc2cc([N+](=O)[O-])ccc2c1=O)NCc1ccc(Cl)cc1	none
O=C(CCc1ccccc1)NC1CCS(=O)(=O)C1 (stereo unspecified)	none (no result: T cruzi inh, A1 inh, Beta cell apopt, CSC inhib, Calb FLC)
O=Cc1ccc(Oc2cc(-c3ccccc3)nc(-c3ccccc3)n2)cc1	CSC inhib 99.6 (no result: TAG inh)
CCc1cc(C(=O)NNC(=S)Nc2cc(C)ccc2C)cs1	Calb FLC 99 (no result: TAG inh)
Cc1cccc(N(CC(=O)NC2CCCC2)C(=O)c2cc3cc4cccc(C)c4nc3s2)c1C	T cruzi inh 57 (no result: TAG inh)
CCc1cc(CNC(=O)c2ccc3nc(Cc4ccc(OC)c(OC)c4)oc3c2)on1	Beta cell apopt 107 (no result: TAG inh)
O=c1c2ccccc2oc2ccc(C#CC3(O)CCCCC3)cc12	CSC inhib 93
CC(C)n1cc(/C=C/c2cc[n+](C)cc2)c2ccccc21	Calb FLC 87.1 (no result: A1 inh, Beta cell apopt, CSC inhib)
COc1ccc(S[C@@H](CCN2CC[C@H](NC(=O)OCc3ccccc3)CCC2=O)c2ccccc2)cc1	CSC inhib 82 (no result: T cruzi inh, Calb FLC)
Nc1ccc(C(=O)N2CCN(S(=O)(=O)/C=C/c3ccccc3)CC2)cc1[N+](=O)[O-]	none
O=C(COc1ccccc1)N1CCN(c2nnc(-c3ccccc3)c3ccccc23)CC1	T cruzi inh 55
Cc1cc(C)c(OCCOCCN(C)C)c(Br)c1	none
O=P(CCCCCCCCCP(=O)(c1ccccc1)c1ccccc1)(c1ccccc1)c1ccccc1	T cruzi inh 60.8 (no result: Beta cell apopt)
O=C(Cc1ccc([N+](=O)[O-])cc1)Nc1cccc(C(=O)N2CCCCC2)c1	none (no result: T cruzi inh, Calb FLC)
O=c1[nH]n2c(C(F)(F)F)cc(C3CC3)nc2c1N=Nc1ccccc1	Calb FLC 88
C(=N\Nc1nc2ccccc2[nH]1)/c1ccccn1	T cruzi inh 68.7 (no result: A1 inh, Beta cell apopt, CSC inhib)
COCc1ccc(O)c2ncccc12	TAG inh 100, Beta cell apopt 91
CCCCNc1c(-c2ccc(SC(C)CC)c(OC)c2)nc2ccc(Cl)cn12 (stereo unspecified)	none (no result: T cruzi inh, Calb FLC)
CC(C)(C)C(C(Oc1ccc(Cl)cc1)n1cncn1)n1nnnc1C(c1cccc(Cl)c1)N1CCCCC1 (stereo unspecified)	T cruzi inh 54.7 (no result: TAG inh, Beta cell apopt)
O=C(NCc1n[nH]c(=S)n1-c1ccc(Cl)c(Cl)c1)c1ccco1	none
CC(C)CN(C(=O)CN1C(=O)NC2(CCc3ccccc32)C1=O)C1CCS(=O)(=O)C1 (stereo unspecified)	none (no result: T cruzi inh, Calb FLC)
COc1ccc2[nH]c(-c3cccc(F)c3)cc(=O)c2c1	CSC inhib 76.0
CCOc1ccc(N(CC(=O)NCc2ccco2)C(=O)CCC(=O)Nc2nccs2)cc1	none (no result: TAG inh)
c1ccc(-c2c(-c3ccccc3)n(Cc3ccco3)c3ncnc(NCCCn4ccnc4)c23)cc1	CSC inhib 133
CCN(CC)C(=O)c1cccc(-c2csc(C(NC(C)=O)c3ccc(F)c(F)c3)n2)c1 (stereo unspecified)	none (no result: T cruzi inh, A1 inh, Beta cell apopt, CSC inhib, Calb FLC)
O=C(CSc1ncccc1C(=O)O)NC1CCCCC1	A1 inh 5.5 (no result: TAG inh)
CCOc1ccccc1N(CC(=O)Nc1ccccc1Br)S(=O)(=O)c1ccccc1	none (no result: T cruzi inh, A1 inh, Beta cell apopt, CSC inhib, Calb FLC)
Cc1ccc(/C=N/Nc2cn[nH]c(=O)n2)o1	none
O=c1c2ccc([N+](=O)[O-])cc2ncn1CCOc1ccc(Cl)cc1	T cruzi inh 63.3
O=S(=O)(NCc1nnc2ccccn12)c1ccc(F)cc1	none (no result: T cruzi inh, A1 inh, Beta cell apopt, CSC inhib, Calb FLC)
COc1cc(CC(=O)Nc2nccs2)cc(OC)c1OC	Calb FLC 105.7 (no result: TAG inh)
CCCC(=O)N1CCN(c2ccc(NC(=O)c3ccc([N+](=O)[O-])o3)cc2Cl)CC1	T cruzi inh 57 (no result: A1 inh, Beta cell apopt, CSC inhib)
CCN1CCN(C(=S)Nc2sc(C)c(-c3ccccc3)c2C(=O)OC)CC1	CSC inhib 90.2
COc1cc(C(=O)N/N=C(\C)c2ccccn2)cc(OC)c1OC	Beta cell apopt 83

Assay outcomes deposited in PubChem BioAssay by several laboratories.
